Results on five molecules are retold here after article PMC11341722 (Nature Communications, 2024).

Read-outs that look alike come from different tables or passages of the source.

Assay [1] deals with T1, B^0AT1 (SLC6A19) (Homo sapiens, UniProt Q695T7).
T1 sequence (Q695T7 1-634): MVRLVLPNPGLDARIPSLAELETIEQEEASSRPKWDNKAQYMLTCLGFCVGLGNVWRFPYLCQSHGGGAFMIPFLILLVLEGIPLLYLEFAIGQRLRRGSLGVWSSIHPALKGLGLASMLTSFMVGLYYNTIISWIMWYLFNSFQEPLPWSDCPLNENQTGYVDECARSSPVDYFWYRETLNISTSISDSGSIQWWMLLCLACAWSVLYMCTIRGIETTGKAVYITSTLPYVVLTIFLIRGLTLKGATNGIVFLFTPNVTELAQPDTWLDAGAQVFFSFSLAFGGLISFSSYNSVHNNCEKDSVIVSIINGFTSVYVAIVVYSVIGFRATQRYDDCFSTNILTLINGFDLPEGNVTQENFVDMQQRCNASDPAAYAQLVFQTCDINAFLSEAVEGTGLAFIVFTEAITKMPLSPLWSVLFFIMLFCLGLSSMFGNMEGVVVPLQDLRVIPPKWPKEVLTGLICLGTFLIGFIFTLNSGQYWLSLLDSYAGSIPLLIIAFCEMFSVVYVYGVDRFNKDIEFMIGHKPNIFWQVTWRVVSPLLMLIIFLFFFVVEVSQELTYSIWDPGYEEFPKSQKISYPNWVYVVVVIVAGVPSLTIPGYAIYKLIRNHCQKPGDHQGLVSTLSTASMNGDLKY
T1 sequence (Q9HBJ8 15-222 partner): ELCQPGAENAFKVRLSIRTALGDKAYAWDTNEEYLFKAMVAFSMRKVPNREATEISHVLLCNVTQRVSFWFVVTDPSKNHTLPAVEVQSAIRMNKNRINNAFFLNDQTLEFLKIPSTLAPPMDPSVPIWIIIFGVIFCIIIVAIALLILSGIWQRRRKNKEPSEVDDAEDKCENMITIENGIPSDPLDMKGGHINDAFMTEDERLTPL
The assay can be described thus: Optimized radioactive L-[14C]leucine uptake. The format is cell-based.

Assay [2] concerns the target T1, B^0AT1 (SLC6A19). The assay is described as follows: FLIPR membrane potential transport assay in CHO-BC cells. The format is cell-based. The note with it: read-out: inhibition at 30 µM. The gist of the method:
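CHO cells (Flp-In) stably expressing B0AT1 with collectrin, passages <10, seeded at 60,000 cells/well overnight. Washed three times in HBSS + 5 mM glucose, pH 7.5. Preincubated 30 min at room temperature with test compound plus membrane-potential dye. Read fluorescence (ex 530/em 565 nm) every 10 s before and after adding L-leucine to 1.5 mM final, at room temperature.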

Another assay deals with B^0AT1. The note with it: substrate; cited from earlier work.
Assay [3] has as its target T1, B^0AT1 (SLC6A19). As to conditions: read-out: IC50 range of initially identified inhibitors; cited from earlier work.

As usually defined, the IC50 is the concentration at which inhibition is half-maximal. Turning to `CCNC(=O)/C=C/c1cccc(Br)c1` [Cinromide, cinromide], on B^0AT1 (SLC6A19) [1], the 50% inhibitory concentration (IC50) worked out at 0.8 ± 0.1 µM.
Broadly, the inhibition is the relative decrease from the control value, in per cent. Take `Cc1cc(Cl)cc(C)c1OCC(=O)NC(C)C` [JX8, 2-(4-chloro-2,6-dimethylphenoxy)-N-isopropylacetamide]: at B^0AT1 (SLC6A19) [2], the inhibition at 30 µM stood at 8%.
For `N[C@@H](Cc1c[nH]c2ccccc12)C(=O)O` [L-tryptophan], the “Vmax relative to that of L-methionine” value with B^0AT1 is recorded as 10%.
For the molecule `CS(=O)(=O)Nc1ccc([N+](=O)[O-])cc1Oc1ccccc1` [Nimesulide, nimesulide], the 50% inhibitory concentration (IC50) at B^0AT1 (SLC6A19) [3] was 10 to 100 µM.
`CN1[C@@H]2CC[C@H]1C[C@@H](OC(c1ccccc1)c1ccccc1)C2` [benztropine]: at B^0AT1 (SLC6A19) [3], the IC50 is 10 to 100 µM.
